According to ChEMBL document CHEMBL1122501, “Potential antiatherosclerotic agents. 2. (Aralkylamino)- and (alkylamino) benzoic acid analogues of cetaben” (1983):

Columns and labels:
[1] = target: T1, Sterol O-acyltransferase 1 (Rattus norvegicus) (UniProt O70536); experiment: In vitro inhibitory activity against acyl coenzyme A:cholesterol acyltransferase (ACAT); set-up: concentration or dose not given beside the values; conditions: concentration not given here
T1 sequence (whole entry): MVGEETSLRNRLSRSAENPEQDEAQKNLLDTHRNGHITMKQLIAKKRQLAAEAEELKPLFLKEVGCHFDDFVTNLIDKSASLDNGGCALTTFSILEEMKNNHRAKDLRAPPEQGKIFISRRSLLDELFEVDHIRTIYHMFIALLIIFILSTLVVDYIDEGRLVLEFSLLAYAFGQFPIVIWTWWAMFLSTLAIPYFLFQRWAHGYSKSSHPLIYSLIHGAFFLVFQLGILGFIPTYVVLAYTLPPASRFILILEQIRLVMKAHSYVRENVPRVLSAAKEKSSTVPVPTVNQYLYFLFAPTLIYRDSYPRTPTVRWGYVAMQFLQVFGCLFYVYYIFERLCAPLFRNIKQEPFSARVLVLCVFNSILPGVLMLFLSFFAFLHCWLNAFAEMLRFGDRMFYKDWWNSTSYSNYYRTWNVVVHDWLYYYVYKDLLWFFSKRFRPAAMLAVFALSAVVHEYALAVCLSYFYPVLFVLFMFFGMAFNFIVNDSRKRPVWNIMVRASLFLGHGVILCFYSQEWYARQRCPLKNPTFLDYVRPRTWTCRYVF
Procedure, shortened: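 ACAT enzyme from rat adrenal homogenate in 0.2 M KH2PO4 buffer pH 7.4, 1000g 15 min 5 °C supernatant (microsomal fraction). Supernatant + BSA (50 mg/mL) + compound at final 5.2 μg/mL + buffer preincubated 10 min 37 °C; [14C]oleoyl-CoA (0.4 μCi) added, 30 min 37 °C. Lipids extracted, TLC; cholesteryl ester zone counted. Mean % inhibition vs no-compound control; Student's t test.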

Rattus norvegicus [2] = experiment: In vivo Triglyceride lowering activity at dose as 0.03 % of the diet.; format: functional
Procedure, shortened: (§1)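 Male CFE or CD-1 Sprague-Dawley rats, 140-150 g; 8 per control group, 4 per test group. Compound mixed into ground chow (w/w) via MeOH-CHCl3 (1:3) solution, solvent evaporated; controls got solvent-treated chow. Fed ad libitum 5 days, food intake monitored, killed fed and bled. Serum sterols and triglycerides by adapted autoanalyzer methods; mean percent of control, Student's t test.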

Rattus norvegicus [3] = experiment: In vivo Sterol lowering activity at dose as 0.03 % of the diet.; format: functional; procedure, shortened: as §1
Rattus norvegicus [4] = experiment: In vivo Sterol lowering activity at dose as 0.10 % of the diet.; format: functional; procedure, shortened: as §1
Rattus norvegicus [5] = experiment: In vivo triglyceride lowering activity, dosed at 0.01 % of the diet.; format: functional; procedure, shortened: as §1
Rattus norvegicus [6] = experiment: In vivo triglyceride lowering activity, dosed at 0.10 % of the diet.; format: functional; procedure, shortened: as §1
Rattus norvegicus [7] = experiment: In vivo Sterol lowering activity at dose as 0.01 % of the diet.; format: functional; procedure, shortened: as §1
Rattus norvegicus [8] = experiment: In vivo triglyceride lowering activity, dosed at 0.03 % of the diet; format: functional; procedure, shortened: as §1
Rattus norvegicus [9] = experiment: In vivo triglyceride lowering activity dosed at 0.10 % of the diet; format: functional; procedure, shortened: as §1
Rattus norvegicus [10] = experiment: In vivo Triglyceride lowering activity at dose as 0.01 % of the diet; format: functional; procedure, shortened: as §1
Rattus norvegicus [11] = experiment: In vivo sterol lowering activity dosed at 0.10 % of the diet; format: functional; procedure, shortened: as §1

Compound | inhibition [1] | Diet (Rattus norvegicus [2]) | serum sterol level, percent of control (Rattus norvegicus [3]) | serum sterol, percent of control (Rattus norvegicus [4]) | Diet (Rattus norvegicus [5]) | Diet (Rattus norvegicus [6]) | serum sterol, percent of control (Rattus norvegicus [7]) | serum triglycerides, percent of control (Rattus norvegicus [8]) | serum triglycerides, percent of control (Rattus norvegicus [9]) | Diet (Rattus norvegicus [10]) | serum sterol, percent of control (Rattus norvegicus [11]) | Diet (Rattus norvegicus [4])
Nc1ccccc1CCCNc1ccc(C(=O)O)cc1 | 15% | 84% | 96% | 84% | 99% | 92% | 121% |  |  |  |  | 
CCOC(=O)c1ccc(NCCCCCC(=O)c2ccc(Cl)cc2)cc1 | 50% |  | 92% | 99% | 76% | 79% | 98% | 56% |  |  |  | 
CCOC(=O)c1ccc(NC(=O)CCc2ccc(C)cc2)cc1 | 25% | 64% | 99% | 88% | 73% | 69% | 97% |  |  |  |  | 
O=C(CCc1ccc(Cl)cc1)Nc1ccc(C(=O)O)cc1 | 33% | 115% | 104% | 96% | 100% | 100% | 104% |  |  |  |  | 
O=C(O)c1cccc(NCCCc2ccc(Cl)cc2)c1 | 0% | 93% | 89% | 92% | 80% |  | 103% |  | 37% |  |  | 
CCOC(=O)Cc1ccc(NCCCc2ccc(Cl)cc2)cc1 | 91% |  | 91% | 91% | 119% | 67% | 103% | 126% |  |  |  | 
CCOC(=O)c1ccc(NCCc2ccc(Cl)cc2)cc1 | 37% | 90% | 113% | 97% |  |  | 115% |  | 60% | 70% |  | 
CCOC(=O)c1ccc(NCCCc2ccc(Cl)cc2)cc1C(=O)OCC | 54% | 91% | 99% | 96% | 93% | 80% | 95% |  |  |  |  | 
O=C(O)c1ccc(NCCc2ccc(Cl)cc2)cc1 | 6% | 91% | 90% | 105% | 114% |  | 106% |  | 67% |  |  | 
O=C(OCC(O)CO)c1ccc(NCCCc2ccccc2)cc1 (stereo unspecified) | 21% | 92% | 85% |  |  |  | 90% |  | 49% | 57% | 74% | 
O=C(O)c1ccc(NCCCCCC(O)c2ccc(Cl)cc2)cc1 (stereo unspecified) | 30% | 90% | 100% | 86% | 85% |  | 100% |  | 72% |  |  | 
O=C(O)c1ccc(NCCCCCCc2ccco2)cc1 | 21% | 61% | 87% |  | 67% |  | 91% |  | 51% |  | 86% | 
CCOC(=O)C(C)c1ccc(NCCCc2ccc(Cl)cc2)cc1 (stereo unspecified) | 85% |  | 89% | 75% |  |  | 86% | 48% | 42% | 57% |  | 
O=C(O)c1ccc(NCCCc2c(Cl)cccc2Cl)cc1 | 21% |  |  | 106% |  | 82% |  |  |  |  |  | 
CCOC(=O)c1ccc(NCCCc2ccco2)cc1 | 56% | 96% | 94% | 101% | 90% | 83% | 96% |  |  |  |  | 
O=C(O)Cc1ccc(NCCCc2ccc(Cl)cc2)cc1 | 9% | 95% | 85% | 82% | 111% |  | 83% |  | 61% |  |  | 
O=C(O)c1ccc(NCCCc2ccccc2[N+](=O)[O-])cc1 | 2% | 103% | 83% |  | 84% |  | 88% |  | 77% |  | 83% | 
CCOC(=O)c1ccc(NCCCc2ccccc2N)cc1 | 43% | 97% | 96% | 98% | 83% |  | 103% |  | 69% |  |  | 
CCOC(=O)c1cccc(NCCCc2ccc(Cl)cc2)c1 | 50% |  | 93% | 96% |  |  | 96% | 62% | 59% | 75% |  | 
CCOC(=O)c1ccc(NC(=O)CCc2ccc(Cl)cc2)cc1 | 30% | 101% | 107% | 99% |  |  | 101% |  | 66% | 85% |  | 
CCOC(=O)c1ccc(NCCCCCCc2ccc(Cl)cc2)cc1 | 30% |  | 95% | 85% |  |  | 99% | 68% | 50% | 73% |  | 
COc1ccc(CCCNc2ccc(C(=O)O)cc2)cc1 | 38% | 89% | 86% |  | 82% | 91% | 89% |  |  |  | 70% | 
CCOC(=O)c1ccc(NCCCc2ccc(Cl)c(Cl)c2)cc1 | 43% | 98% | 98% | 90% | 90% |  | 86% |  | 66% |  |  | 
CCOC(=O)c1ccc(NCc2cccs2)cc1 | 44% | 78% | 98% |  | 94% |  | 104% |  |  |  |  | 
Cc1ccc(CCCNc2ccc(C(=O)O)cc2)cc1 | 49% |  | 98% | 110% |  |  | 90% | 54% | 50% | 63% |  | 
O=C(O)c1ccc(NCCCc2cccc(F)c2)cc1 | 18% |  | 97% |  |  |  | 94% | 61% | 35% | 53% |  | 90%
